This note sets out measurements from ChEMBL document CHEMBL4368872, “Synthesis and anticonvulsant activity of phenoxyacetyl derivatives of amines, including aminoalkanols and amino acids” (Medchemcomm, 2018).

The source made the active and inactive calls.

Series [1] is described as follows: Mutagenicity in Salmonella typhimurium TA100 assessed as mutagenicity index at 50 to 500 ug/plate preincubated for 30 mins followed by top agar addition and measured after 48 hrs in absence of liver S9 fraction by Ames test. It counts as toxicity. The conditions noted are these: salmonella enterica subsp. enterica serovar typhimurium, s9, 48 h. In outline: (§1)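 Ames plate incorporation in S. typhimurium TA100 or TA1535, with or without S9. Overnight culture, compound in DMSO (50–500 µg per plate) and buffer or S9 mix preincubated 30 min at 37 °C, then top agar on glucose minimal agar. Incubated 48 h at 37 °C, revertants counted in triplicate. Vehicle negative control; NaN3 (−S9) and 2AA (+S9) positive controls. MI = revertants with compound / negative-control revertants; MI ≥ 2 with dose-response counts as positive.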
(In general: The Ames test detects mutagens through reverse mutation in bacteria.)

Series [2] can be described thus: Neurotoxicity in CF-1 mouse at 100 mg/kg, ip measured after 1 hr by rotarod test. To be noted: in vivo. The series is classed as toxicity, organism-based. The procedure, abridged:
(§2)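 Mice dosed i.p. were placed on a 1 in. knurled rod turning at 6 rpm. Toxicity was scored as failure to keep balance for at least 1 min, i.e. falling off three or more times. Results are reported as animals showing toxicity / animals tested at each time point.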
(In general: Falling from the rotarod earlier than controls is read as motor impairment.)

Series [3] in a line: Neurotoxicity in CF-1 mouse at 100 mg/kg, ip measured after 0.25 hrs by rotarod test. The series is classed as toxicity, organism-based. To be noted: in vivo. In outline: as §2
Series [4] deals with Mus musculus. The series is described as follows: Anticonvulsant activity in CF-1 mouse model of maximal electroshock-induced seizure assessed as suppression of tonic hind limb extension at 300 mg/kg, ip measured at 4 hrs post dose. The series is classed as functional, organism-based. In outline:
(§3)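 Mice dosed i.p. and given maximal electroshock at 50 mA. Read-out is protection, reported as number protected / number tested at 0.25, 0.5, 1 and 4 h after dosing.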
Background: Protection in the maximal electroshock model is a classic sign of anticonvulsant action.

A short description of series [5]: Neurotoxicity in Sprague-Dawley rat at 30 mg/kg, po measured after 0.5 hrs by rotarod test. It counts as toxicity, organism-based. To be noted: in vivo. In outline:
(§4)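 Rat neurotoxicity after i.p. or p.o. dosing was scored as animals impaired / animals tested at each time point. For p.o. dosing, TD50 was obtained by probit analysis.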

The subject of series [6] is Mus musculus. The series is described as follows: Anticonvulsant activity in CF-1 mouse model of subcutaneous pentylenetetrazole-induced seizure assessed as reduction in convulsions at 300 mg/kg, ip measured at 0.5 hrs post dose. It counts as functional, organism-based. In outline: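 Mice dosed i.p., then given pentylenetetrazole 85 mg/kg in 0.9% NaCl s.c. into the posterior midline of the neck. Seizures watched for at least 30 min. Scored as protected / tested at 0.5 and 4 h.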

The subject of series [7] is Salmonella typhimurium. The series is described as follows: Antimutagenic activity against Salmonella typhimurium TA1535 assessed as inhibition of NaN3-induced mutation at 100 ug/plate preincubated for 30 mins followed by top agar addition and measured after 48 hrs in presence of liver S9 fraction by Ames test relative to control. The series is classed as organism-based. To be noted: salmonella enterica subsp. enterica serovar typhimurium, s9, 48 h.

In series [8] the test system is Mus musculus. The series is described as follows: Anticonvulsant activity in CF-1 mouse assessed as protection against 44 mA current-induced seizure at 120 mg/kg, ip after 15 mins by 6 Hz psychomotor test. It counts as functional, organism-based. The procedure, abridged:
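Mice dosed i.p. (30, 100, 300 mg/kg; one line at 120 mg/kg read at 15 min). Corneal stimulation at 6 Hz, 44 mA for 3 s from a constant-current device induces a psychomotor seizure with stunned posture, forelimb automatisms, clonus, vibrissae twitching and Straub tail. Scored as number of animals protected / number tested (4 per group) at 0.5 and 2 h.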

Series [9] in a line: Neurotoxicity in Sprague-Dawley rat at 30 mg/kg, po measured after 2 hrs by rotarod test. The series is classed as toxicity, organism-based. The conditions noted are these: in vivo. In outline: as §4
The nature of series [10]: Neurotoxicity in Sprague-Dawley rat at 30 mg/kg, po measured after 0.25 hrs by rotarod test. It counts as toxicity, organism-based. To be noted: in vivo. The procedure, abridged:
as §4

The test system of series [11] is Rattus norvegicus. The series is described as follows: Anticonvulsant activity in hippocampal kindling Sprague-Dawley rat model assessed as after discharge time at 50 mg/kg, ip administered as single dose measured immediately. The series is classed as functional. The procedure, abridged: (§5)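 Rats implanted with a hippocampal electrode and kindled with suprathreshold trains (200 µA, 10 s, 50 Hz) every 30 min for 6 h on alternate days until fully kindled. One week later they received a single i.p. dose. Seizure score (Racine scale) and afterdischarge duration were recorded at 0–135 min and compared with the control stimulus given 15 min before dosing; each animal served as its own control. Values are mean ± SEM.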

Series [12] is described as follows: Neurotoxicity in CF-1 mouse at 30 mg/kg, ip measured after 0.5 hrs by rotarod test. The series is classed as toxicity, organism-based. To be noted: in vivo. The procedure, abridged: as §2
Series [13] concerns Mus musculus. The series is described as follows: Anticonvulsant activity in CF-1 mouse model of maximal electroshock-induced seizure assessed as suppression of tonic hind limb extension at 100 mg/kg, ip measured at 4 hrs post dose. It counts as functional, organism-based. In outline:
as §3

Series [14] in a line: Neurotoxicity in ip dosed CF-1 mouse by rotarod test. The series is classed as toxicity, organism-based. To be noted: in vivo. The procedure, abridged: as §2
Series [15] is described as follows: Mutagenicity in Salmonella typhimurium TA1535 assessed as mutagenicity index at 50 to 500 ug/plate preincubated for 30 mins followed by top agar addition and measured after 48 hrs in absence of liver S9 fraction by Ames test. The series is classed as toxicity. To be noted: salmonella enterica subsp. enterica serovar typhimurium, s9, 48 h. The procedure, abridged:
as §1

Series [16] deals with Rattus norvegicus. The series is described as follows: Anticonvulsant activity in hippocampal kindling Sprague-Dawley rat model assessed as after discharge time at 50 mg/kg, ip administered as single dose measured after 45 mins. The series is classed as functional. In outline:
as §5

Series [17] deals with Rattus norvegicus. The series is described as follows: Anticonvulsant activity in hippocampal kindling Sprague-Dawley rat model assessed as after discharge time at 50 mg/kg, ip administered as single dose measured after 135 mins. It counts as functional. The procedure, abridged:
as §5

For series [18], the system named is Mus musculus. The series is described as follows: Anticonvulsant activity in CF-1 mouse model of maximal electroshock-induced seizure assessed as suppression of tonic hind limb extension at 100 mg/kg, ip measured at 0.5 hrs post dose. The series is classed as functional, organism-based. The procedure, abridged:
as §3

Series [19] in a line: Half life in rat liver microsomes at 20 uM preincubated for 15 mins followed by NADPH generating system addition and measured by LC-MS/MS analysis. The series is classed as ADME, Microsome. In outline:
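Test compound at 20 µM preincubated 15 min with male rat liver microsomes (0.4 mg ml⁻¹) in 100 mM potassium phosphate, pH 7.4. Started with NADP⁺ (3.4 mM), glucose 6-phosphate (7.7 mM) and G6PDH (0.6 U ml⁻¹). Run 5–60 min at 37 °C in duplicate, stopped with cold perchloric acid plus internal standard, supernatant analysed by LC-MS/MS. Half-life and Cl_int derived by literature methods.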

Series [20] in a line: Neurotoxicity in CF-1 mouse at 30 mg/kg, ip measured after 4 hrs by rotarod test. The series is classed as toxicity, organism-based. To be noted: in vivo. In outline:
as §2

Series [21] in a line: Neurotoxicity in CF-1 mouse at 220 mg/kg, ip measured after 1 hr by rotarod test. The conditions noted are these: in vivo. It counts as toxicity, organism-based. In outline: as §2
The test system of series [22] is Salmonella typhimurium. The series is described as follows: Antimutagenic activity against Salmonella typhimurium TA100 assessed as inhibition of NaN3-induced mutation at 50 ug/plate preincubated for 30 mins followed by top agar addition and measured after 48 hrs in presence of liver S9 fraction by Ames test relative to control. It counts as organism-based. To be noted: salmonella enterica subsp. enterica serovar typhimurium, s9, 48 h.

Series [23] in a line: Mutagenicity in Salmonella typhimurium TA100 assessed as mutagenicity index at 50 to 500 ug/plate preincubated for 30 mins followed by top agar addition and measured after 48 hrs in presence of liver S9 fraction by Ames test. It counts as toxicity, subcellular. To be noted: salmonella enterica subsp. enterica serovar typhimurium, s9, 48 h. In outline:
as §1

Series [24] has as its system Mus musculus. The series is described as follows: Anticonvulsant activity in CF-1 mouse model of maximal electroshock-induced seizure assessed as suppression of tonic hind limb extension at 110 mg/kg, ip measured at 4 hrs post dose. It counts as functional, organism-based. The procedure, abridged:
as §3

Series [25] can be described thus: Neurotoxicity in Sprague-Dawley rat at 100 mg/kg, ip measured after 0.25 hrs by rotarod test. The series is classed as toxicity, organism-based. The conditions noted are these: in vivo. The procedure, abridged:
as §4

Broadly, the TD50 is the dose at which the toxic effect under study appears in half of the subjects. Read a high TD50 as harm only at a large dose. One may read the half-life as the time needed for the level to fall by half in the phase considered. Lower therefore signals rapid decline. Turning to `Cc1cccc(C)c1OCC(=O)N[C@H](C)CO`, the Activity index in [1], in series [15] and in series [23] was 0.7 to 1.7 in each case. Besides, the Activity result in series [2], in series [3], in [5], in series [9], in series [10] and in [12] was “Non-Toxic” each time. Moreover, the Activity result in series [20] and in series [21] was “Non-Toxic” each time. In addition, the outcome in series [4], in series [6], in series [13], in series [18] and in [24] was inactive. The results for the “inhibition (INH)” value in series [7] and in series [22] were 43% and 57%, respectively. The result in [8] was Active. Besides, the Time in series [11] is 72 s; in series [16] it was 73 s; in series [17] it was 72 s. In addition, in series [14], the TD50 came to 140 mg/kg. The half-life at 20 µM in series [19] is 3.04 h.
Take `CCC(O)CNC(=O)COc1c(C)cccc1C` (stereo unspecified): the Activity index in series [1], in series [15] and in [23] was 0.7 to 1.7 throughout. For the same molecule, the Activity result is “Non-Toxic” in series [2]; “Non-Toxic” in series [5]; “Non-Toxic” in series [9]; “Non-Toxic” in series [10]; “Active” in series [25]; “Non-Toxic” in series [12]. Further, the Activity result in series [20] is recorded as “Non-Toxic”. For the same molecule, the result in series [4], in series [6], in series [13] and in series [18] was inactive. The “inhibition (INH)” value in series [7] came to 51%; in series [22], 21%. Besides, the half-life at 20 µM in [19] was determined as 0.507 h.
